Compound activity from PubChem BioAssay.
A selection: hits, their analogues and other compounds. The true share with any hit is near 1.9%.
M4 antag = human M4 muscarinic receptor antagonists, primary screen, CHO cells, Fluo-8 calcium fluorescence. Muscarinic acetylcholine receptor M4 (Homo sapiens), P08173. CHO-hM4 cells, ACh EC80. inhibition, % at 3 µM. 0.73% of 360,000 active;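 active means inhibition above its plate's cutoff, the mean inhibition of sample wells plus 3 SD, cut at about 27% in these data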;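 further: 0% = acetylcholine EC80 with DMSO and 100% = DMSO without agonist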
Target sequence (P08173 whole entry, looked up): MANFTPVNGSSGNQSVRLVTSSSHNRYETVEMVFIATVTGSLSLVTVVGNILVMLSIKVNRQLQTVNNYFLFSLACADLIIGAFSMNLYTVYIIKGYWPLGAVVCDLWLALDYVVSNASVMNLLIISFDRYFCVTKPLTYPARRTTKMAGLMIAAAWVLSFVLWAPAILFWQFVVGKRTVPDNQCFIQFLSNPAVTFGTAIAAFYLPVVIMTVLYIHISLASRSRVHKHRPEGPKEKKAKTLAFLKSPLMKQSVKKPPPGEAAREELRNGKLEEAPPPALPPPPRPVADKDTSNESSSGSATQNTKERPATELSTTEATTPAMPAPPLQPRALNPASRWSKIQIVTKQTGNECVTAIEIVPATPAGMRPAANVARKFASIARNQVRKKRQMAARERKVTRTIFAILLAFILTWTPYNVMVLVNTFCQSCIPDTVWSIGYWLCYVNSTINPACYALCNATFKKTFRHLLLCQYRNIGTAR
M4 ag = human M4 muscarinic receptor agonists, primary screen, CHO-K1 cells, Fluo-8 calcium fluorescence; CHO-K1 hM4/Gqi5; vehicle 0%, full acetylcholine response 100%; 0.14% of 360,000 active; Muscarinic acetylcholine receptor M4 (Homo sapiens), P08173; activation, % at 3 µM;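 active means activation above the run mean over all test wells plus 3 SD, cut at about 32% in these data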;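 further: peak over basal fluorescence ratio per well then scaled between controls; 0% = DMSO wells and 100% = acetylcholine at EC100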
M5 antag = human M5 muscarinic receptor antagonists, primary screen, CHO cells, Fluo-8 calcium fluorescence; 0.59% of 360,000 active; CHO-hM5 cells, ACh EC80; AID 624040, 2012; inhibition, % at 3 µM;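 active means inhibition above a per-plate cutoff, the mean of that plate's test compounds plus 3 SD, cut at about 27% in these data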;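 further: 0% = acetylcholine EC80 with DMSO and 100% = DMSO without agonist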
M5 ag = human M5 muscarinic receptor agonists, primary screen, CHO-K1 cells, Fluo-8 calcium fluorescence | activation, % at 3 µM | CHO-K1 hM5 cells; 0% DMSO wells, 100% maximal acetylcholine response | Muscarinic acetylcholine receptor M5 (Homo sapiens), P08912 | 0.19% of 360,000 active | AID 624037, 2012;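 active means activation above the run's mean over test compounds plus 3 SD, cut at about 23% in these data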;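 further: signal is peak over basal fluorescence ratio across the kinetic read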
M4 PAM = human M4 muscarinic receptor positive allosteric modulators, primary screen, CHO-K1 cells, Fluo-8 calcium fluorescence; Muscarinic acetylcholine receptor M4 (Homo sapiens), P08173; CHO-K1 hM4/Gqi5, ACh EC20; 0% = ACh EC20, 100% = maximal ACh; activation, % at 3 µM; 0.4% of 360,000 active;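 active means activation above its plate's cutoff, the mean activation of sample wells plus 3 SD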
M5 PAM = human M5 muscarinic receptor positive allosteric modulators, primary screen, CHO-K1 cells, Fluo-8 calcium fluorescence | Muscarinic acetylcholine receptor M5 (Homo sapiens), P08912 | CHO-K1 hM5, ACh EC20 PAM; 0% = ACh EC20, 100% = ACh EC100 | activation, % at 3 µM | 0.3% of 360,000 active;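 active means activation above the run cutoff, the mean activation of all test compounds plus 3 SD, cut at about 18% in these data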
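System: CHO-K1 hM5 cells. Reagent: acetylcholine, EC20 level. Compound dosing: single dose, 3 µM nominal final test concentration. Timing: Post-acetylcholine fluorescence recording 140 s. Detection: Fluo-8 calcium fluorescence. Read-out: % activation, ACh-normalized. Benchmarks: ACh EC20 and EC100 wells. Repeats: singlicate, one well per test compound.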
* hit, by the source's call.

SMILES	M4 antag	M4 ag	M5 antag	M5 ag	M4 PAM	M5 PAM
COc1ccc(-n2c3c(cc(C(=O)N4CCCCC4)c2=O)C(=O)CC(C)(C)C3)cc1	26.9*	1.3	2.4	-2.9	-7.6	11.6
CCN1C(=O)[C@H]2[C@@H](c3ccc(-c4ccc(F)cc4)cc3)N3CCCC[C@@]3(C(=O)OC)[C@H]2C1=O	-4.4	6.0	-3.3	0.8	11.5	5.7
O=C(CSc1nnc(CNc2ccc(F)cc2)o1)c1ccccc1	-21.3	3.7	-1.6	-2.5	22.8*	5.5
Cn1c(=O)c2cc(NC(=O)Cc3cccc4ccccc34)ccc2n1-c1ccccc1	-12.2	0.4	0.1	0.5	-1.5	-4.1
CCC(C)N(C)Cc1cccc(C2(O)CCN(S(=O)(=O)c3ccc(F)c(C)c3)CC2)c1 (stereo unspecified)	66.2*	0.3	20.0	-7.5	-40.5	-19.4
CN(C)S(=O)(=O)c1cc(NC(=O)Cn2ccsc2=N)ccc1Cl	4.7	1.0	-7.0	-7.3	-2.5	-1.6
COc1cccc(NC(=O)COC(=O)c2c3c(nc4ccccc24)CCC(C)C3)c1 (stereo unspecified)	41.2*	6.0	25.6	-4.5	-12.2	-21.6
COC(=O)c1ccc2nc(-c3cccc(Br)c3)c(Cc3ccsc3)n2c1	-14.5	-0.5	-9.6	0.6	21.3*	0.8
NC(=O)c1nc(C(=O)N2CCCCC2)c2ccccc2n1	-4.6	0.9	11.0	3.5	6.0	8.1
CN(C)S(=O)(=O)c1ccc2c(c1)c(=O)c(C(=O)N1CCN(c3ccccn3)CC1)cn2C	-8.0	0.2	3.8	1.0	5.7	-6.1
CCN(CC)CCN1C(=O)C(=O)/C(=C(/O)c2c(C)[nH]c(C(=O)OC)c2C)C1c1ccccc1 (stereo unspecified)	1.3	0.9	4.1	-2.0	29.5*	2.5
O=C(NNS(=O)(=O)c1ccccc1)C1CCCCC1	1.4	0.4	5.4	-4.6	2.1	6.2
CCCCC(O)(CCN1CCOCC1)c1ccc(Cl)cc1 (stereo unspecified)	67.5*	0.4	32.2*	-10.5	-34.4	-20.7
COc1ccccc1CCNC(=O)CCn1c(=O)oc2ccccc21	-7.7	0.4	-1.4	1.3	2.9	-3.0
CC(C)(C)N(Cc1ccccc1)C(=O)c1ccc(Br)o1	-4.0	-2.2	1.6	-8.6	1.1	0.4
CN(C)C(=S)SCC(=O)NC(=O)NC(C)(C)C	-3.1	0.1	3.0	1.4	-0.7	5.1
O=C(COC(=O)c1ccc(F)c(S(=O)(=O)N2CCOCC2)c1)NCc1ccc(F)cc1	4.0	4.2	17.8	2.2	8.9	-9.0
CCCNC(=O)C1(C)CCCN(C(=O)c2ccc3ccccc3c2)C1 (stereo unspecified)	-19.1	2.8	-10.6	-0.7	1.5	0.0
O=C1NC[C@@H](Cc2cccc3ccccc23)N(CCc2cc(C(F)(F)F)cc(C(F)(F)F)c2)C1=O	-3.5	-0.7	9.8	5.0	6.5	-4.6
CC(=O)OC(C(=O)Nc1nncs1)c1ccccc1 (stereo unspecified)	-10.4	0.5	-6.0	0.4	6.3	-2.7
Cc1cc(=O)n2nc(N3CCCC3C(=O)Nc3ccc(C(C)C)cc3)sc2n1 (stereo unspecified)	-13.9	0.3	11.4	-1.0	13.4	-9.9
CCn1cc([N+](=O)[O-])c(C(=O)N2N=C(c3ccc4ccccc4c3)CC2c2ccccc2O)n1 (stereo unspecified)	9.9	6.3	5.7	-0.7	1.2	5.8
CC(C)Sc1cc(N2CCOCC2)nc(-c2ccccc2)n1	-12.2	-1.2	-5.1	2.5	31.9*	4.9
O=C(COC(=O)C1CCC1)NCc1ccccc1	1.9	1.6	-4.1	-2.0	24.1*	7.0
Cc1cc(/C=C2\C(=N)N3N=C(S(C)(=O)=O)SC3=NC2=O)c(C)n1Cc1ccccc1	-0.5	0.6	6.3	0.1	1.5	1.9
SMILES	M4 antag	M4 ag	M5 antag	M5 ag	M4 PAM	M5 PAM
N=c1sccn1CC(=O)NCCc1ccc(Cl)cc1Cl	35.0*	0.5	6.9	-7.3	-18.2	-9.3
COc1ccc(-c2csc(N(CCCN(C)C)C(=O)c3ccccc3F)n2)cc1	2.6	5.1	-5.2	-6.0	4.3	-1.9
O=C(Nc1cnn(Cc2ccc(Cl)cc2Cl)c1)c1noc2c1CCCC2	4.1	5.3	-0.3	0.6	-5.4	-4.6
CCOC(=O)c1ccc(N=Cc2cnc(N)nc2N)cc1	-6.6	0.5	2.6	-6.3	-1.1	12.2
CC(CN(C)C)CN1c2ccccc2CCc2ccccc21 (stereo unspecified)	87.4*	6.2	98.7*	-0.1	-18.5	-18.8
O=c1[nH]c2ccccc2c2nc(-c3cccc(S(=O)(=O)N4CCCC4)c3)nn12	29.3*	1.5	5.7	-3.1	19.1	-4.7
CCOC(=O)c1ccc(NC(=S)NCCc2ccccc2)cc1	13.3	13.4	23.8	1.6	-11.1	-18.1
CCNc1sc(C(=O)c2cccs2)c(N)c1-c1nc2ccccc2s1	38.0*	3.2	20.7	1.9	1.8	-1.6
Cc1ccc(C(=O)OCC(=O)NCCc2ccc(F)cc2)cc1S(=O)(=O)N1CCOCC1	8.1	4.3	10.0	1.9	1.7	-2.7
COc1ccc(C2NC(=S)NC(O)(C(F)(F)F)C2C(=O)c2cccs2)cc1 (stereo unspecified)	43.4*	2.2	4.6	-5.5	-37.0	-16.0
Cc1cccc(C)c1OCCCCN1CCNCC1	-8.6	2.8	5.0	-0.4	7.8	4.2
CC(=O)Nc1ccc(C=CC=Cc2cccc([N+](=O)[O-])c2)cc1	-7.7	9.3	15.5	2.3	-2.2	3.7
C[C@H](CO)N1C[C@H](C)[C@@H](CN(C)C(=O)NC2CCCCC2)Oc2ccc(NC(=O)C3CCCCC3)cc2C1=O	-5.4	-0.5	1.1	-1.3	6.7	7.4
Cc1cc(C)c(C(=O)NC2CCCc3c2cnn3-c2ccc(C)c(C)c2)c(=O)[nH]1 (stereo unspecified)	-15.3	3.6	8.6	-0.5	1.7	-4.1
C=CCC(CC=C)(NC(=O)c1ccccc1C)c1ccccc1	-20.0	-0.3	-6.1	-3.0	6.7	41.0*
O=C1/C(=C/c2ccc3c(c2)OCO3)SC(=S)N1CCC(=O)N(CCO)c1ccccc1	-7.1	6.4	66.7*	82.0*	-0.7	-13.9
CC(C)Cn1c(N)c(C(=O)CCl)c(=O)n(C)c1=O	3.4	2.9	10.5	5.0	2.7	-3.7
